# Measured values collected from several papers.
# Each line is one published result; the experiments were not run side by side.
# BCHE: Cholinesterase (BCHE, Equus caballus, UniProt P81908)
# AGTR2: Type-2 angiotensin II receptor (AGTR2, Homo sapiens, UniProt P50052)
# PTGS1: Prostaglandin G/H synthase 1 (PTGS1, Ovis aries, UniProt P05979)
SMILES,target,test,conditions,inhibition [%]
COc1cc2c(cc1OC)C(=O)N(CC1CCN(Cc3cccc(C)n3)CC1)C2,BCHE,"enzyme activity, inhibitor, Ellman",1 µM,3.4
c1ccc(C(NCCNC(c2ccccc2)c2ccccc2)c2ccccc2)cc1,AGTR2,cell-free assay,10 µM,14
O=C(Nc1ccc(F)c(C(F)(F)F)c1)Nc1nnc(-c2ccncc2)s1,"RecQ-like DNA helicase BLM (BLM, Homo sapiens, UniProt P54132)","enzyme activity, inhibitor",50 µM,99
COc1cc2c(cc1OC)C(=O)N(Cc1cccnc1)C2,BCHE,"enzyme activity, inhibitor, Ellman",1 µM,-12.2
C#Cc1n[nH]c2c(-c3cn(C(C)c4ccccn4)c(=O)[nH]c3=O)cc(F)cc12 (stereo not drawn),"Activin receptor type-1B (ACVR1B, Homo sapiens, UniProt P36896)","enzyme activity, inhibitor",1 µM,3.8
Cn1cc(-c2cc(F)cc(N3CCn4c(cc5c4CCCC5)C3=O)c2CO)cc(Nc2ccc(N3CCN(C4COC4)CC3)cn2)c1=O,"Serine/threonine-protein kinase MRCK alpha (CDC42BPA, Homo sapiens, UniProt Q5VT25)","enzyme activity, inhibitor",0.1 µM,2
Nc1ccc(-c2nc3ccccc3s2)c(-c2cccc(O)c2)c1,PTGS1,"enzyme activity, inhibitor, absorbance",10 µM,27.7
CN(CCN1CCC(OC(=O)Nc2ccccc2-c2ccccc2)CC1)C(=O)c1ccc(CN2CCC(C(N)=O)CC2)cc1,AGTR2,"ligand displacement, radioligand",1 µM,-4
Cn1cc(-c2cccc(N3CCc4c(sc5c4CC(C)(C)C5)C3=O)c2CO)cc(Nc2ccncn2)c1=O,"SRSF protein kinase 2 (SRPK2, Homo sapiens, UniProt P78362)","enzyme activity, inhibitor",1 µM,-3
NS(=O)(=O)c1ccc(-c2ncc(Cl)cc2-c2nc3ccccc3s2)cc1,PTGS1,"enzyme activity, inhibitor, absorbance",10 µM,6.6
COc1cc2c(cc1OC)C(=O)N(Cc1nccc3ccccc13)C2,BCHE,"enzyme activity, inhibitor, Ellman",1 µM,2
Nc1ccc(-c2nc3ccccc3s2)c(-c2ccc(O)cc2)c1,PTGS1,"enzyme activity, inhibitor, absorbance",10 µM,14.2
COc1cc2c(cc1OC)C(=O)N(Cc1ccc3ccccc3n1)C2,BCHE,"enzyme activity, inhibitor, Ellman",1 µM,-0.7
CS(=O)(=O)c1ccc(-c2ncccc2-c2nc3ccccc3s2)cc1,PTGS1,"enzyme activity, inhibitor, absorbance",10 µM,21.5
COc1cc2c(cc1OC)C(=O)N(CC1CCN(Cc3ccncc3)CC1)C2,BCHE,"enzyme activity, inhibitor, Ellman",1 µM,8.2
CS(=O)(=O)c1ccc(-c2ncc(Cl)cc2-c2nc3ccccc3s2)cc1,PTGS1,"enzyme activity, inhibitor, absorbance",10 µM,0
COc1cc2c(cc1OC)C(=O)N(Cc1ccc(F)nc1)C2,BCHE,"enzyme activity, inhibitor, Ellman",1 µM,-6.8
COc1ccc(-c2ccc(N)cc2-c2nc3ccccc3s2)cc1,PTGS1,"enzyme activity, inhibitor, absorbance",10 µM,65.4
COc1nccc(CN2Cc3cc(OC)c(OC)cc3C2=O)n1,BCHE,"enzyme activity, inhibitor, Ellman",1 µM,6.1
COCc1c(-c2cc3cc(C)cc(OC)c3s2)c2c(N)ncnn2c1CN1CCNC(=O)C1,AGTR2,"ligand displacement, radioligand",10 µM,9
Cc1ccc(-c2nc3ccccc3s2)c(-c2ccc(S(N)(=O)=O)cc2)c1,PTGS1,"enzyme activity, inhibitor, absorbance",10 µM,9.6
